Experimental data from ChEMBL document CHEMBL3271936, “Biologically oriented organic sulfur chemistry. 14. Antiinflammatory properties of some aryl sulfides, sulfoxides, and sulfones” (J Med Chem, 1976).
The source made the active and inactive calls. No cut-off for these calls is given here.

Tests used:
Rattus norvegicus [1] = experiment: Antiinflammatory activity in Holtzman rat assessed as inhibition of carrageenan-induced paw edema at 50 mg/kg, po administered at 0.5 and 2.5 hrs prior to carrageenan-challenge relative to control; type: functional; conditions: Holtzmann
In short: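 Carrageenan paw-edema assay in male or female Holtzman rats (180–190 g), five per group. Compound given orally at 50 mg/kg twice, at 2.5 h and 0.5 h before carrageenan injection into the hind paw. Inhibition of edema is expressed as percent versus controls.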

Rattus norvegicus [2] = experiment: Antiinflammatory activity in po dosed Holtzman rat assessed as inhibition of UV radiation-induced erythema; type: functional; conditions: Holtzmann
Rattus norvegicus [3] = experiment: Antiinflammatory activity in Holtzman rat assessed as inhibition of UV radiation-induced erythema at 50 mg/kg, po relative to control; type: functional; conditions: Holtzmann
Mus musculus [4] = experiment: Toxicity in mouse assessed as mortality at >= 0.3 g/kg, ip; type: organism-based; conditions: in vivo, 300 mg/kg
In short: (§1)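 Mice dosed intraperitoneally at two dose levels, three animals per compound (rarely two). The approximate lethal range was taken as survival at the lower dose and death at the higher, in g/kg. Dose brackets were 0.1–0.3, 0.3–1.0, and >1.0.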

Rattus norvegicus [5] = experiment: Antiinflammatory activity in specific pathogen-free Alderley Park 1 rat assessed as inhibition of adjuvant-induced swelling at 25 mg/kg/day, po treated for 2 days prior to adjuvant-challenge followed by compound administration for 18 days; type: functional, organism-based
In short: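 Adjuvant arthritis assay in rats. Oral dosing at 25 mg/kg per day begins 2 days before adjuvant and continues 18 days after it, for 20 days in total.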

Mus musculus [6] = experiment: Antiinflammatory activity in mouse assessed as inhibition of carrageenan-induced edema at 30 mg/kg relative to control; type: functional
Rattus norvegicus [7] = experiment: Antiinflammatory activity in Holtzman rat assessed as inhibition of UV radiation-induced erythema at 25 mg/kg, po relative to control; type: functional; conditions: Holtzmann
Mus musculus [8] = experiment: Toxicity in mouse assessed as mortality up to 0.3 g/kg, ip; type: organism-based; conditions: in vivo, 300 mg/kg; in short: as §1
Rattus norvegicus [9] = experiment: Antiinflammatory activity in Holtzman rat assessed as inhibition of carrageenan-induced paw edema at 35 mg/kg, po relative to control; type: functional; conditions: Holtzmann

Row | Structure (SMILES) | inhibition in vivo at 50 mg/kg (Rattus norvegicus [1]) [%] | inhibition in vivo at 50 mg/kg (Rattus norvegicus [3]) [%] | Activity (Mus musculus [4]) | also measured
1 | CCCCC1C(=O)N(c2ccccc2)N(c2ccccc2)C1=O [PHENYLBUTAZONE] | 50 |  |  | ED50 (Rattus norvegicus [2]): 5 mg/kg
2 | Cc1cccc(S(=O)(=O)c2ccccc2C(=O)O)c1C | 0 | 27 | Toxic | 
3 | O=C(O)Cc1ccccc1Sc1ccccc1 | 23 | 51 | Toxic | inhibition (Rattus norvegicus [5]): inactive
4 | O=C(O)c1ccccc1[S+]([O-])c1ccccc1 (configuration not stated) | 19 | 0 | Toxic | 
5 | CC(C(=O)O)c1ccccc1[S+]([O-])c1ccccc1 (configuration not stated) | 8 | 7 |  | 
6 | CC(=O)Oc1ccccc1C(=O)O [ASPIRIN] | < 20 | 50 |  | 
7 | O=C(O)Cc1ccccc1[S+]([O-])c1ccccc1 (configuration not stated) | 30 | 23 | Toxic | inhibition (Rattus norvegicus [5]): inactive
8 | O=C(O)c1ccccc1[S+]([O-])c1cccc(C(F)(F)F)c1 (configuration not stated) | 4 | 2 | Toxic | 
9 | CC(C(=O)O)c1ccccc1Sc1ccccc1 (configuration not stated) | 14 | 33 | Toxic | 
10 | NCCSSc1ccccc1C(=O)O |  |  |  | inhibition in vivo at 30 mg/kg (Mus musculus [6]): 40%
11 | O=C(O)c1ccccc1S(=O)(=O)c1ccccc1 | 15 | 0 | Toxic | 
12 | Cc1cccc(Sc2ccccc2C(=O)O)c1C | 15 | 26 | Toxic | 
13 | Cc1cccc([S+]([O-])c2ccccc2C(=O)O)c1C (configuration not stated) | 15 | 0 |  | 
14 | O=C(O)c1ccccc1Sc1cccc(C(F)(F)F)c1 | 18 | 43 |  | inhibition in vivo at 25 mg/kg (Rattus norvegicus [7]): 0%; Activity (Mus musculus [8]): Non-toxic
15 | O=C(O)c1ccccc1S(=O)(=O)c1cccc(C(F)(F)F)c1 |  | 23 | Toxic | inhibition in vivo at 35 mg/kg (Rattus norvegicus [9]): 6%
